Test results reported in ChEMBL document CHEMBL3407460, “Synthesis of novel thiazole-based 8,9-dihydro-7H-pyrimido[4,5-b][1,4]diazepines as potential antitumor and antifungal agents” (2015).

Experiments:
Format in all cases: functional
NCI-H460 = experiment: Antitumor activity against human NCI-H460 cells after 48 hrs by Sulforhodamine B assay; details: NCI-H460, 48 h
Procedure, shortened: (§1)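 NCI 60-cell-line screen. Secondary five-dose test at 100, 10, 1.0, 0.1 and 0.01 µM with continuous drug exposure for 48 h. Cell growth was estimated by sulforhodamine B protein staining. […] LC50 was also reported.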

SK-MEL-5 = experiment: Antitumor activity against human SK-MEL-5 cells after 48 hrs by Sulforhodamine B assay; details: SK-MEL-5, 48 h; procedure, shortened: as §1
[1] = Antitumor activity against human COLO205 cells after 48 hrs by Sulforhodamine B assay; details: COLO 205, 48 h; procedure, shortened: as §1
SNB-75 = experiment: Antitumor activity against human SNB75 cells after 48 hrs by Sulforhodamine B assay; details: SNB-75, 48 h; procedure, shortened: as §1
SNB-19 = experiment: Antitumor activity against human SNB19 cells after 48 hrs by Sulforhodamine B assay; details: SNB-19, 48 h; procedure, shortened: as §1
[2] = Antitumor activity against human HCT116 cells after 48 hrs by Sulforhodamine B assay; details: HCT-116, 48 h; procedure, shortened: as §1
[3] = Antitumor activity against human UACC62 cells after 48 hrs by Sulforhodamine B assay; details: UACC-62, 48 h; procedure, shortened: as §1
[4] = Antitumor activity against human OVCAR3 cells after 48 hrs by Sulforhodamine B assay; details: OVCAR-3, 48 h; procedure, shortened: as §1
[5] = Antitumor activity against human Hs 578T cells after 48 hrs by Sulforhodamine B assay; procedure, shortened: as §1
MCF7 = experiment: Antitumor activity against human MCF7 cells after 48 hrs by Sulforhodamine B assay; details: MCF7, 48 h; procedure, shortened: as §1
NCI-H23 = experiment: Antitumor activity against human NCI-H23 cells after 48 hrs by Sulforhodamine B assay; details: NCI-H23, 48 h; procedure, shortened: as §1
SR = experiment: Antitumor activity against human SR cells after 48 hrs by Sulforhodamine B assay; procedure, shortened: as §1
K562 = experiment: Antitumor activity against human K562 cells after 48 hrs by Sulforhodamine B assay; details: K562, 48 h; procedure, shortened: as §1
T47D = experiment: Antitumor activity against human T47D cells after 48 hrs by Sulforhodamine B assay; procedure, shortened: as §1
MDA-MB-231 = experiment: Antitumor activity against human MDA-MB-231 cells after 48 hrs by Sulforhodamine B assay; details: MDA-MB-231, 48 h; procedure, shortened: as §1
SW-620 = experiment: Antitumor activity against human SW620 cells after 48 hrs by Sulforhodamine B assay; details: SW-620, 48 h; procedure, shortened: as §1
Malme-3M = experiment: Antitumor activity against human MALME-3M cells after 48 hrs by Sulforhodamine B assay; procedure, shortened: as §1
SK-MEL-2 = experiment: Antitumor activity against human SK-MEL-2 cells after 48 hrs by Sulforhodamine B assay; details: SK-MEL-2, 48 h; procedure, shortened: as §1
[6] = Antitumor activity against human MOLT4 cells after 48 hrs by Sulforhodamine B assay; details: MOLT-4, 48 h; procedure, shortened: as §1
NCI-H226 = experiment: Antitumor activity against human NCI-H226 cells after 48 hrs by Sulforhodamine B assay; details: NCI-H226, 48 h; procedure, shortened: as §1
[7] = Antitumor activity against human OVCAR8 cells after 48 hrs by Sulforhodamine B assay; details: OVCAR-8, 48 h; procedure, shortened: as §1
[8] = Antitumor activity against human BT549 cells after 48 hrs by Sulforhodamine B assay; details: BT-549, 48 h; procedure, shortened: as §1
[9] = Antitumor activity against human HOP92 cells after 48 hrs by Sulforhodamine B assay; details: HOP-92, 48 h; procedure, shortened: as §1
MDA-MB-435 = experiment: Antitumor activity against human MDA-MB-435 cells after 48 hrs by Sulforhodamine B assay; details: MDA-MB-435, 48 h; procedure, shortened: as §1
M14 = experiment: Antitumor activity against human M14 cells after 48 hrs by Sulforhodamine B assay; details: M14, 48 h; procedure, shortened: as §1
[10] = Antitumor activity against human LOXIMVI cells after 48 hrs by Sulforhodamine B assay; details: LOX IMVI; procedure, shortened: as §1
SK-MEL-28 = experiment: Antitumor activity against human SK-MEL-28 cells after 48 hrs by Sulforhodamine B assay; details: SK-MEL-28, 48 h; procedure, shortened: as §1
HOP-62 = experiment: Antitumor activity against human HOP62 cells after 48 hrs by Sulforhodamine B assay; details: HOP-62, 48 h; procedure, shortened: as §1
SF-268 = experiment: Antitumor activity against human SF268 cells after 48 hrs by Sulforhodamine B assay; details: SF-268, 48 h; procedure, shortened: as §1
IGROV-1 = experiment: Antitumor activity against human IGROV1 cells after 48 hrs by Sulforhodamine B assay; details: IGROV-1, 48 h; procedure, shortened: as §1
[11] = Antitumor activity against human RPMI8226 cells after 48 hrs by Sulforhodamine B assay; details: RPMI-8226, 48 h; procedure, shortened: as §1
KM12 = experiment: Antitumor activity against human KM12 cells after 48 hrs by Sulforhodamine B assay; details: KM12, 48 h; procedure, shortened: as §1
[12] = Antitumor activity against human NCI-ADR-RES cells after 48 hrs by Sulforhodamine B assay; procedure, shortened: as §1
[13] = Antitumor activity against human SF539 cells after 48 hrs by Sulforhodamine B assay; details: SF-539, 48 h; procedure, shortened: as §1
HL-60(TB) = experiment: Antitumor activity against human HL-60(TB) cells after 48 hrs by Sulforhodamine B assay; details: HL-60, 48 h; procedure, shortened: as §1
DU-145 = experiment: Antitumor activity against human DU145 cells after 48 hrs by Sulforhodamine B assay; details: DU-145, 48 h; procedure, shortened: as §1
[14] = Antitumor activity against human HCT15 cells after 48 hrs by Sulforhodamine B assay; details: HCT-15, 48 h; procedure, shortened: as §1
MDA-MB-468 = experiment: Antitumor activity against human MDA-MB-468 cells after 48 hrs by Sulforhodamine B assay; details: MDA-MB-468, 48 h; procedure, shortened: as §1
NCI-H522 = experiment: Antitumor activity against human NCI-H522 cells after 48 hrs by Sulforhodamine B assay; details: NCI-H522, 48 h; procedure, shortened: as §1
[15] = read-out: LC50 (the source's name)

Structure (SMILES): Cc1ccc(C2=Nc3c(N)ncnc3NC(c3sc(Cl)nc3Cl)C2)cc1 (stereo not drawn)
- GI50 (NCI-H460): 4.06 µM
- LC50 (NCI-H460): 49.4 µM
- GI50 (SK-MEL-5): 3.69 µM
- CC50 (SK-MEL-5; [15]): 37.3 µM
- GI50 [1]: 4.18 µM
- CC50 [1, 15]: 42.1 µM
- GI50 (SNB-75): 1.63 µM
- LC50 (concentration killing 50% of cells) (SNB-75): 38.1 µM
- GI50 (SNB-19): 5.51 µM
- LC50 (SNB-19): 47.2 µM
- GI50 [2]: 3.7 µM
- CC50 [2, 15]: 37.3 µM
- GI50 [3]: 3.05 µM
- LC50 [3]: 37.2 µM
- GI50 [4]: 3.6 µM
- CC50 [4, 15]: 43.4 µM
- GI50 [5]: 2.44 µM
- CC50 [5, 15]: > 100 µM
- GI50 (MCF7): 3.56 µM
- CC50 (MCF7; [15]): 97.6 µM
- GI50 (NCI-H23): 8.23 µM
- LC50 (NCI-H23): 58.7 µM
- GI50 (SR): 2.25 µM
- CC50 (SR; [15]): 76.7 µM
- GI50 (K562): 1.68 µM
- CC50 (K562; [15]): > 100 µM
- GI50 (T47D): 3.35 µM
- CC50 (T47D; [15]): > 100 µM
- GI50 (MDA-MB-231): 3.86 µM
- LC50 (concentration killing 50% of cells) (MDA-MB-231): 42.1 µM
- GI50 (SW-620): 3.42 µM
- CC50 (SW-620; [15]): 40.7 µM
- GI50 (Malme-3M): 6.33 µM
- CC50 (Malme-3M; [15]): 44 µM
- GI50 (SK-MEL-2): 2.98 µM
- LC50 (SK-MEL-2): 35.6 µM
- GI50 [6]: 4.06 µM
- LC50 [6]: > 100 µM
- GI50 (NCI-H226): 13.7 µM
- CC50 (NCI-H226; [15]): 90.3 µM
- GI50 [7]: 4.8 µM
- LC50 (concentration killing 50% of cells) [7]: 80.7 µM
- GI50 [8]: 3.93 µM
- CC50 [8, 15]: 40.6 µM
- GI50 [9]: 3.72 µM
- CC50 [9, 15]: 45.4 µM
- GI50 (MDA-MB-435): 1.47 µM
- CC50 (MDA-MB-435; [15]): 39 µM
- GI50 (M14): 2.64 µM
- CC50 (M14; [15]): 35.6 µM
- GI50 [10]: 5.39 µM
- CC50 [10, 15]: 43.2 µM
- GI50 (SK-MEL-28): 4.26 µM
- LC50 (SK-MEL-28): 42.8 µM
- GI50 (HOP-62): 3.72 µM
- LC50 (concentration giving 50% net cell kill) (HOP-62): 48.9 µM
- GI50 (SF-268): 5.68 µM
- CC50 (SF-268; [15]): 67.3 µM
- GI50 (IGROV-1): 7.08 µM
- CC50 (IGROV-1; [15]): 63.2 µM
- GI50 [11]: 4.99 µM
- LC50 (concentration causing 50% net cell kill) [11]: > 100 µM
- GI50 (KM12): 3.8 µM
- CC50 (KM12; [15]): 40.4 µM
- GI50 [12]: 3.13 µM
- CC50 [12, 15]: 58.5 µM
- GI50 [13]: 2.69 µM
- CC50 [13, 15]: 33.1 µM
- GI50 (HL-60(TB)): 2.04 µM
- CC50 (HL-60(TB); [15]): > 100 µM
- GI50 (DU-145): 11.2 µM
- CC50 (DU-145; [15]): 52.4 µM
- GI50 [14]: 3.05 µM
- CC50 [14, 15]: 50.1 µM
- GI50 (MDA-MB-468): 2.12 µM
- LC50 (MDA-MB-468): 41.6 µM
- GI50 (NCI-H522): 4.05 µM
- CC50 (NCI-H522; [15]): 42.1 µM
